Measurements published in ChEMBL document CHEMBL1138053, “Design, synthesis, and structure-activity relationships of thieno[2,3-b]pyridin-4-one derivatives as a novel class of potent, orally active, non-peptide luteinizing hormone-releasing hormone receptor antagonists” (J Med Chem, 2006).

Biological target: T1, Gonadotropin-releasing hormone receptor (Homo sapiens, UniProt P30968)
T1 sequence (P30968 whole entry): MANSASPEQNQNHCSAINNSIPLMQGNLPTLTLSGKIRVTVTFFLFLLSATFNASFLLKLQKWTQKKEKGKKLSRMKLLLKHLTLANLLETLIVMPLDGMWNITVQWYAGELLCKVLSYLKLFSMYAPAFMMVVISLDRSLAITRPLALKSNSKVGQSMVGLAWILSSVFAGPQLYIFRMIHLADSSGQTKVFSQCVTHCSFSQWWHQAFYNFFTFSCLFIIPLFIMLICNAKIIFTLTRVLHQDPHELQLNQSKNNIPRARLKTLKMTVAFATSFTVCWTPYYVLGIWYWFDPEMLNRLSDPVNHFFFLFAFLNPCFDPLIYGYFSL
Assay: Inhibition of LHRH-stimulated arachidonic acid release in CHO cells expressing human LHRH receptor
Type: functional, cell-based
Details: not given
Method in brief: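 CHO cells stably expressing human or monkey LHRH receptor, seeded at 4 × 10⁴ cells/well and cultured 1 day, then labelled 1 day with [³H]arachidonic acid (11 kBq/well). Washed in DMEM with 20 mM HEPES and 0.2% BSA, preincubated with compound 60 min at 37 °C, then stimulated with LHRH (1 nM) for 40 min at 37 °C.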

Row | IC50 [nM] | SMILES
1 | 0.07 | CNC(=O)Nc1ccc(-c2sc3c(c2CN(C)Cc2ccccc2)c(=O)c(C(=O)C(C)C)cn3Cc2c(F)cccc2F)cc1
2 | 0.1 | CC(C)C(=O)c1cn(Cc2c(F)cccc2F)c2sc(-c3ccc(NC(=O)C4(O)CC4)cc3)c(CN(C)Cc3ccccc3)c2c1=O

Tested on: not listed separately
Assay: Distribution coefficient, log D of the compound
Details: octanol/water

Row | logD | SMILES
3 | 6.33 | CC(C)C(=O)Nc1ccc(-c2sc3c(c2CN(C)Cc2ccccc2)c(=O)c(C(=O)C(C)C)cn3Cc2c(F)cccc2F)cc1

Biological target: T1, Gonadotropin-releasing hormone receptor
Assay: Inhibition of [125I]leuprorelin binding to human recombinant LHRH receptor expressed in CHO cells
Type: cell-based
Details: not given

Row | SMILES | IC50 [nM]
4 | CCOC(=O)c1cnc2sc(-c3ccc(OC)cc3)c(CN(C)Cc3ccccc3)c2c1O | > 20000
5 | CCOC(=O)c1cn(Cc2ccccc2F)c2sc(-c3ccc(NC(=O)c4ccccc4)cc3)c(CN(C)Cc3ccccc3)c2c1=O | 1
6 | CNC(=O)Nc1ccc(-c2sc3c(c2CN(C)Cc2ccccc2)c(=O)c(C(=O)C(C)C)cn3Cc2c(F)cccc2F)cc1 | 0.1
7 | CC(C)C(=O)Nc1ccc(-c2sc3c(c2CN(C)Cc2ccccc2)c(=O)c(C(=O)c2ccccc2)cn3Cc2c(F)cccc2F)cc1 | 0.1
8 | CC(C)C(=O)c1cn(Cc2c(F)cccc2F)c2sc(-c3ccc(NC(=O)CO)cc3)c(CN(C)Cc3ccccc3)c2c1=O | 0.2
9 | CC(C)C(=O)Nc1ccc(-c2sc3c(c2CN(C)Cc2ccccc2)c(=O)c(C(=O)C(C)C)cn3Cc2c(F)cccc2F)cc1 | 0.2
10 | CC(C)C(=O)Nc1ccc(-c2sc3c(c2CN(C)Cc2ccccc2)c(=O)c(C(O)C(C)C)cn3Cc2c(F)cccc2F)cc1 (stereo unspecified) | 0.4
11 | CCOC(=O)c1cn(Cc2ccccc2F)c2sc(-c3ccc(NC(=O)NC)cc3)c(CN(C)Cc3ccccc3)c2c1=O | 0.07
12 | CCC(=O)c1cn(Cc2c(F)cccc2F)c2sc(-c3ccc(NC(=O)C(C)C)cc3)c(CN(C)Cc3ccccc3)c2c1=O | 0.4
13 | CC(C)C(=O)c1cn(Cc2c(F)cccc2F)c2sc(-c3ccc(NC(=O)C(C)(C)O)cc3)c(CN(C)Cc3ccccc3)c2c1=O | 0.2
14 | CC(C)C(=O)c1cn(Cc2c(F)cccc2F)c2sc(-c3ccc(NC(=O)C4(O)CC4)cc3)c(CN(C)Cc3ccccc3)c2c1=O | 0.1
15 | CC(C)C(=O)c1cn(Cc2c(F)cccc2F)c2sc(-c3ccc(NC(=O)CN)cc3)c(CN(C)Cc3ccccc3)c2c1=O | 9
16 | CCOC(=O)c1cn(Cc2ccccc2F)c2sc(-c3ccc(NC(C)=O)cc3)c(CN(C)Cc3ccccc3)c2c1=O | 2
17 | CCOC(=O)c1cn(Cc2ccccc2OC)c2sc(-c3ccccc3OC)c(CN(C)Cc3ccccc3)c2c1=O | 700
18 | CCOC(=O)c1cn(Cc2ccccc2F)c2sc(-c3ccc(NC(=O)CC)cc3)c(CN(C)Cc3ccccc3)c2c1=O | 0.4
19 | CCOC(=O)c1cn(Cc2c(F)cccc2F)c2sc(-c3ccc(NC(=O)CC)cc3)c(CN(C)Cc3ccccc3)c2c1=O | 0.1
20 | CCOC(=O)c1cn(Cc2c(F)cccc2F)c2sc(-c3ccc(NC(=O)NC)cc3)c(CN(C)Cc3ccccc3)c2c1=O | 0.06
21 | CCOC(=O)c1cn(Cc2c(F)cccc2F)c2sc(-c3ccc(NC(=O)C(C)C)cc3)c(CN(C)Cc3ccccc3)c2c1=O | 0.2
22 | CCOC(=O)c1cn(Cc2ccccc2OC)c2sc(-c3ccc(OC)cc3)c(CN(C)C)c2c1=O | 500
23 | CCOC(=O)c1cn(Cc2ccccc2OC)c2sc(-c3ccc(OC)cc3)c(C)c2c1=O | 10000
24 | CCOC(=O)c1cn(Cc2ccccc2F)c2sc(-c3ccc(N(C)C(=O)NC)cc3)c(CN(C)Cc3ccccc3)c2c1=O | 2
25 | CCOC(=O)c1cn(Cc2ccccc2OC)c2sc(-c3ccccc3)c(CN(C)Cc3ccccc3)c2c1=O | 200
26 | CCC(=O)Nc1ccc(-c2sc3c(c2CN(C)Cc2ccccc2)c(=O)c(C(=O)NC(C)C)cn3Cc2c(F)cccc2F)cc1 | 8
27 | CCOC(=O)c1cn(Cc2ccccc2F)c2sc(-c3ccc(NC(=O)Nc4ccccc4)cc3)c(CN(C)Cc3ccccc3)c2c1=O | 30

Continued, values first:

Row | IC50 [nM] | SMILES
28 | 300 | CCOC(=O)c1cn(Cc2ccc(OC)cc2)c2sc(-c3ccc(OC)cc3)c(CN(C)Cc3ccccc3)c2c1=O
29 | 30 | CCOC(=O)c1cn(Cc2ccccc2F)c2sc(-c3ccc(OC)cc3)c(CN(C)Cc3ccccc3)c2c1=O
30 | 5000 | CCOC(=O)c1cn(C)c2sc(-c3ccc(OC)cc3)c(CN(C)Cc3ccccc3)c2c1=O
31 | 200 | CCOC(=O)c1cn(Cc2ccccc2)c2sc(-c3ccc(OC)cc3)c(CN(C)Cc3ccccc3)c2c1=O
32 | 500 | CCOC(=O)c1cn(Cc2ccccc2)c2sc(-c3cccc(OC)c3)c(CN(C)Cc3ccccc3)c2c1=O
33 | 7000 | CCOC(=O)c1cn(Cc2ccccc2OC)c2sc(-c3ccc(OC)cc3)c(CN(Cc3ccccc3)C(C)=O)c2c1=O
34 | 0.6 | CCOC(=O)c1cn(Cc2ccccc2)c2sc(-c3ccc(NC(=O)C(C)C)cc3)c(CN(C)Cc3ccccc3)c2c1=O
35 | 300 | CCOC(=O)c1cn(Cc2cccc(F)c2)c2sc(-c3ccc(OC)cc3)c(CN(C)Cc3ccccc3)c2c1=O
36 | 300 | CCOC(=O)c1cn(Cc2ccccc2OC)c2sc(-c3ccc(OC)cc3)c(CN(CC)Cc3ccccc3)c2c1=O
37 | 40 | CCOC(=O)c1cn(Cc2ccccc2F)c2sc(-c3ccc(N)cc3)c(CN(C)Cc3ccccc3)c2c1=O
38 | 100 | CCOC(=O)c1cn(Cc2ccccc2C#N)c2sc(-c3ccc(OC)cc3)c(CN(C)Cc3ccccc3)c2c1=O
39 | 2000 | CCOC(=O)c1cn(Cc2ccccc2OC)c2sc(-c3ccc(OC)cc3)c(CNCc3ccccc3)c2c1=O
40 | 400 | CCOC(=O)c1cn(Cc2ccc(F)cc2)c2sc(-c3ccc(OC)cc3)c(CN(C)Cc3ccccc3)c2c1=O
41 | 100 | CCOC(=O)c1cn(Cc2ccccc2[N+](=O)[O-])c2sc(-c3ccc(OC)cc3)c(CN(C)Cc3ccccc3)c2c1=O
42 | 400 | CCOC(=O)c1cn(Cc2cccc(OC)c2)c2sc(-c3ccc(OC)cc3)c(CN(C)Cc3ccccc3)c2c1=O

Same assay, conditions: cho

Row | IC50 [nM] | SMILES
43 | 30 | CCOC(=O)c1cn(Cc2ccccc2F)c2sc(-c3ccc(OC)cc3)c(CN(C)Cc3ccccc3)c2c1=O

Biological target: T2, Gonadotropin-releasing hormone receptor (Rattus norvegicus, UniProt P30969)
T2 sequence (P30969 whole entry): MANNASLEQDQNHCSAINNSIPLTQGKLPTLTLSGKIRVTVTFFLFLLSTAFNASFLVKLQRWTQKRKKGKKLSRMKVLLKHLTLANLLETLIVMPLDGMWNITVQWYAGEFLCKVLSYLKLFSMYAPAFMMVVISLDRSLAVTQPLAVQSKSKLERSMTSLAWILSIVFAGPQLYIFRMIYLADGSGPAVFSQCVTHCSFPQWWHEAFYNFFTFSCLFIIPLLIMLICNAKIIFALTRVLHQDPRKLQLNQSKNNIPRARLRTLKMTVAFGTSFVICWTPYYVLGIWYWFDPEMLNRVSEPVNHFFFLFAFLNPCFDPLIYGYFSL
Assay: Inhibition of [125I]leuprorelin binding to rat anterior pituitary LHRH receptor
Details: not given

Row | IC50 [nM] | SMILES
44 | 200 | CNC(=O)Nc1ccc(-c2sc3c(c2CN(C)Cc2ccccc2)c(=O)c(C(=O)C(C)C)cn3Cc2c(F)cccc2F)cc1
45 | 150 | CC(C)C(=O)c1cn(Cc2c(F)cccc2F)c2sc(-c3ccc(NC(=O)C4(O)CC4)cc3)c(CN(C)Cc3ccccc3)c2c1=O

Biological target: T3, Gonadotropin-releasing hormone receptor (Homo sapiens) (UniProt P30968)
T3 sequence (whole entry): T1 sequence (P30968 whole entry)
Assay: Inhibition of [125I]leuprorelin binding to human recombinant LHRH receptor at 20 uM
Details: not given
Method in brief: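 Membranes (0.2 mg/mL) from CHO cells stably expressing cloned human LHRH receptor, incubated 60 min at 25 °C with [125I]leuprorelin and test compound in Tris buffer pH 7.5 containing EDTA, BSA, NaN3 and protease inhibitors. Bound ligand separated by filtration on PEI-coated glass-fibre filters. Nonspecific binding taken with 1 µM unlabelled leuprorelin.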

Row | inhibition [%] | SMILES
46 | 42 | CCOC(=O)c1cn(Cc2ccccc2OC)c2sc(-c3ccc(OC)cc3)c(CNc3ccccc3)c2c1=O
